Bioassay records as filed in PubChem.
Hits are enriched below; roughly 0.77% of the tested compounds scored in any of these assays.
mIAP act: increases mouse intestinal alkaline phosphatase activity. muIAP, CDP-Star luminescence, 30 min; hits give high values; 1 = vehicle-only enzyme signal, 0 = enzyme-free wells. activation factor at 10 µM. 330,000 compounds, 0.24% hits. AID 2805;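 active = activation factor of at least 2 at 20 µM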
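Assay system: mouse IAP enzyme / Compound: DMSO-dissolved test compounds / Timing: 30 min, room temperature / Measured by: luminescence from enzymatic CDP-Star hydrolysis / Control set: DMSO-only wells, enzyme-free buffer wells as negative control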
bIAP inhibitor: intestinal alkaline phosphatase (bovine) inhibition; AID 1019; purified bovine IAP, CDP-star luminescence, 30 min; 190,000 tested, under 10 active; inhibition, % at 20 µM;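 active = over 50% inhibition of intestinal alkaline phosphatase at 20 µM in the single-dose screen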
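test system = bovine IAP enzyme | medium = DEA buffer 100 mM, pH 9.8, with MgCl2 1.0 mM, ZnCl2 0.02 mM | detection = luminescence | dosing = single compound dose of 20 µM, 2% DMSO final | incubation = 30 min reaction at room temperature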
hIAP inh: blocks human intestinal alkaline phosphatase. P09923. purified IAP, CDP-Star luminescence, 30 min. inhibition, % at 10 µM. 330,000 compounds, 0.12% hits;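 active = inhibition reaching a set limit with compound at 10 µM in the primary screen, cut at about 35% in these data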
Target sequence (P09923 whole entry, looked up): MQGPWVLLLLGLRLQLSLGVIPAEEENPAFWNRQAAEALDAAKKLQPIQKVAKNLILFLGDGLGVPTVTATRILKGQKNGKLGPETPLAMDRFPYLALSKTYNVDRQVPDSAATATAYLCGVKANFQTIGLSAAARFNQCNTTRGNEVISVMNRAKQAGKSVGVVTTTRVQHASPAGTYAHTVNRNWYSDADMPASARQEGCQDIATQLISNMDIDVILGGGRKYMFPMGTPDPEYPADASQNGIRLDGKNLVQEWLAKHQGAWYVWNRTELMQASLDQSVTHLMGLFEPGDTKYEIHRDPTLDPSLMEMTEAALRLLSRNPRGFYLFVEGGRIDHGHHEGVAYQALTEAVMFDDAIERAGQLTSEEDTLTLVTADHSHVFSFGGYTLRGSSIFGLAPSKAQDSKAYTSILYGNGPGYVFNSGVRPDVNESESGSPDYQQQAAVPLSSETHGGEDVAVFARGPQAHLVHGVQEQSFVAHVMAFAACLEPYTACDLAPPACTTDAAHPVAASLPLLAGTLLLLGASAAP
mIAP inh: blocks mouse intestinal alkaline phosphatase; purified mouse IAP, CDP-Star luminescence, 30 min; inhibition, % at 10 µM; 330,000 compounds, 0.2% hits;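 active = inhibition of at least 40% at 10 µM in the primary screen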
bIAP act: intestinal alkaline phosphatase (bovine) activation; purified bovine IAP, CDP-star luminescence, 30 min; hits give high values; fold of DMSO-control signal, blank-subtracted; activation factor at 20 µM; 200,000 compounds, 0.17% hits; AID 1016;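 active = activation factor of 2 or more at 20 µM, a signal rise over negative controls twice the positive control's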
hIAP activ: increases human intestinal alkaline phosphatase activity; P09923; purified human IAP, CDP-Star luminescence, 30 min; hits give high values; 1 = vehicle-only enzyme, 0 = enzyme-free background; activation factor at 10 µM; 330,000 compounds, 0.16% hits;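 active = activation factor of the enzyme at least 2-fold when tested at 20 µM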
Hits are given with their value; i = inactive; nt = not tested or not shown.

SMILES	mIAP act	bIAP inhibitor	hIAP inh	mIAP inh	bIAP act	hIAP activ
COc1ccc2nc(NC(=O)CN(c3ccc(C)cc3)S(=O)(=O)c3c(C)nn(C)c3C)sc2c1	i	i	i	i	i	i
O=C(NCc1ccc2c(c1)OCO2)Nc1cccc(Cl)c1	i	nt	i	i	nt	i
COc1cccc(NC(=O)NCC2CCN(Cc3ccc(F)cc3)CC2)c1	i	nt	i	i	nt	i
O=C(O)C1=C(OCc2ccc(F)c(F)c2)C(=O)NCC1	i	i	i	i	i	i
Cc1oc(S(=O)(=O)N2CCCCC2)cc1NC(=O)Nc1ccc(F)cc1	2.1	nt	i	i	nt	i
Cn1cc(CN2CCC(n3nccc3NC(=O)CCc3ccccc3)CC2)cn1	i	nt	i	i	nt	i
CCc1ccc(-c2nc(CN3CCC(C(=O)NCCc4ccc(OC)c(OC)c4)CC3)c(C)o2)cc1	i	i	i	i	2.1	i
CCN(c1ccc2c(c1)OCO2)S(=O)(=O)c1cc(Br)cc2c1N(C(C)=O)CC2	i	i	i	i	i	i
Cc1ccc(NC(=S)NCCC(c2ccccc2)c2ccccc2)c(C)c1	4.1	i	i	i	i	i
COc1ccc(-c2nn(-c3ccccc3)cc2C(=O)NCCCn2ccnc2)cc1	i	i	i	i	2.3	i
Cc1ccc(/C=C2\SC(=S)N(CC3CCCO3)C2=O)o1 (stereo not drawn)	i	nt	i	i	nt	i
C/C(=N\NC(=O)C1CCCC1)c1ccc(Cl)c(Cl)c1	i	nt	i	63	nt	i
CCCN(CCC)C(=O)CSc1nc2n[nH]c(C)c2c(=N)n1-c1ccc(OC)cc1	i	i	i	i	2.9	i
COc1ccc(-n2cc(CNCCc3ncc(C)[nH]3)c(-c3ccccc3Cl)n2)cc1	i	i	i	i	2.4	i
O=C(NCCc1ccc(Cl)cc1)Nc1cccc(Cl)c1	2.9	i	i	i	i	i
CC1(C)C(=O)Nc2ccccc2N1C(=O)COc1cc(Cl)ccc1Cl	i	nt	i	i	nt	i
COC(=O)C(C(=O)OC)c1ncc(C(F)(F)F)cc1Cl	i	i	i	i	2.2	i
Fc1ccccc1N1CC(c2ccccc2)C(c2cccs2)=N1 (stereo not drawn)	2.19	i	i	i	i	i
CCOc1ccc(OCCOc2ncnc3ccccc23)cc1	i	i	i	i	i	i
Cc1cc2cccc(C)c2nc1SCC(=O)NNC(=O)c1ccco1	i	i	i	i	i	i
CC(NC(=O)CN(C)Cc1nc2ccccc2c(=O)[nH]1)c1ccccc1 (stereo not drawn)	i	i	i	i	2.1	i
CN(C)/C=C(\C=O)c1ncc(C(F)(F)F)cc1Cl	i	i	i	i	i	i
CCN(C(=S)NCc1ccccc1)c1cccc2ccccc12	i	i	i	i	i	i
CCOC(=O)C1CCN(S(=O)(=O)c2ccc(C(C)(C)C)cc2)CC1	i	i	i	i	i	i
CCCCc1ccc(NC(=S)NCc2cccc(OC)c2)cc1	2.5	i	i	i	i	i
SMILES	mIAP act	bIAP inhibitor	hIAP inh	mIAP inh	bIAP act	hIAP activ
CCSc1nc2ccccc2c(=O)n1Cc1ccc(F)cc1	i	i	i	i	i	i
S=C(NCCc1ccc(Cl)cc1)Nc1ccc(Cl)cc1Cl	2.3	i	i	i	i	i
COc1cccc(-c2csc(NC(=O)C3CC3)n2)c1	i	i	i	i	i	i
S=c1nc(NCCc2ccccc2Cl)c2ccccc2[nH]1	i	nt	i	i	nt	i
Cn1c(=O)[nH]c(=O)c2c1nc(NCCCn1ccnc1)n2Cc1ccccc1	i	i	i	i	2.5	i
O=C1S/C(=C\C=C\c2ccco2)C(=O)N1c1ccc(O)cc1	i	i	i	79.9	i	i
C#CCOCCOCCOCCNc1nc(N2CCN(C(=O)[C@H](Cc3cc4ccccc4[nH]3)n3cc([C@@H](N)CC(C)C)nn3)CC2)nc(N2CCN(C(=O)[C@H](Cc3cc4ccccc4[nH]3)n3cc([C@@H](N)CC(C)C)nn3)CC2)n1	2.1	i	i	i	3.2	i
O=C1CC(c2ccccc2)Oc2cc(O)cc(O)c21 (stereo not drawn)	i	nt	i	i	nt	i
N#C/C(=C(/O)COC(=O)CSc1ccc2ccccc2c1)c1nc2ccccc2[nH]1	i	i	i	i	i	2.4
COc1ccc(Cl)cc1NC(=O)C(C)N1CCN(C/C=C/c2ccccc2)CC1 (stereo not drawn)	i	i	i	i	3.3	i
COc1ccc(OC)c(NC(=S)NCCCN2CCOCC2)c1	i	i	i	i	2.4	i
O=[N+]([O-])c1c(NCCCO)cc(SCc2ccco2)c2nonc12	i	i	i	54	i	i
COC(=O)c1cc(NC(=O)CN2C(=O)C(=O)N(C3CCCC3)C2=O)cc(C(=O)OC)c1	i	nt	i	i	nt	i
Cc1ccc(C(=O)Nc2nnc(CC(=O)N/N=C/c3ccncc3)s2)cc1	i	i	i	i	i	i
COc1ccccc1/C=C/C=N/n1c(-c2ccco2)n[nH]c1=S	i	nt	i	i	nt	i
NS(=O)(=O)c1ccc(NC(=O)COC(=O)CCc2ccccc2)cc1	i	nt	i	i	nt	i
COc1ccc(CNC(=S)Nc2cccc(Cl)c2)cc1	2.7	nt	i	i	nt	i
CCc1cc(Cn2nc(-c3ccccc3)cc2C(=O)O)on1	i	nt	i	i	nt	i
Cc1cccc(NC(=O)CSc2nnc(CNC(=O)c3ccco3)n2C)c1C	i	nt	i	i	nt	i
CCN1C(=O)/C(=C/C=C2/SCCN2C)SC1=S	i	i	i	48	i	i
NS(=O)(=O)c1ccc(NC(=O)COC(=O)CNC(=O)C23CC4CC(CC(C4)C2)C3)cc1	i	i	i	i	i	i
CS(=O)(=O)N1CCC(C(=O)Nc2cccc(F)c2)CC1	i	nt	i	i	nt	i
COC(=O)c1ccc(N2CCOCC2)c(NC(=O)Nc2cccc(OC)c2)c1	i	i	i	i	i	i
COc1cccc(NC(=O)NCCCSC2CCCCC2)c1	2.26	i	i	i	i	i
CCC(=O)Nc1cccc(-c2nnc(-c3cccc(NC(=O)CC)c3)o2)c1	i	i	i	44	i	i
COc1ccc(-n2cc(CNCCc3nc(C)cc(C)n3)c(-c3ccccc3Cl)n2)cc1	i	i	i	i	i	i
COc1ccc(OC)c(NC(=S)NCCC(c2ccccc2)c2ccccc2)c1	2.6	nt	i	i	nt	i
